Source: ChEMBL document CHEMBL5661979, “Pharmacological inhibition of BMK1 suppresses tumor growth through promyelocytic leukemia protein” (Cancer Cell, 2010)

Assays:
[1] = Inhibition of SRPK1/2 in human HeLa cells lysate at 10 uM pre incubated for 15 mins followed by ADP acyl phosphate probe addition and measured after 10 mins by LC-MS/MS analysis relative to control; settings: 25 min, condition cancer
[2] = biological target: Tyrosine-protein kinase Fer (Homo sapiens, UniProt P16591); assay: Inhibition of FER in human HeLa cells lysate at 50 uM pre incubated for 15 mins followed by ATP acyl phosphate probe addition and measured after 10 mins by LC-MS/MS analysis relative to control; assay type: subcellular; settings: time 25.0 min
[3] = biological target: Serine/threonine-protein kinase Chk2 (Homo sapiens, UniProt O96017); assay: Inhibition of CHK2 in human HeLa cells lysate at 50 uM pre incubated for 15 mins followed by ADP acyl phosphate probe addition and measured after 10 mins by LC-MS/MS analysis relative to control; assay type: subcellular; settings: time 25.0 min
[4] = biological target: Mitogen-activated protein kinase 14 (Homo sapiens, UniProt Q16539); assay: Inhibition of P38a interaction site in human HeLa cells lysate pre incubated for 15 mins followed by ATP acyl phosphate probe addition and measured after 10 mins by LC-MS/MS analysis; assay type: subcellular
[5] = biological target: T1, Dual specificity mitogen-activated protein kinase kinase 6 (Homo sapiens) (UniProt P52564); assay: Inhibition of MAP2K6 in human HeLa cells lysate at 2 uM pre incubated for 15 mins followed by ATP acyl phosphate probe addition and measured after 10 mins by LC-MS/MS analysis relative to control; assay type: subcellular; settings: time 25.0 min
T1 sequence (whole entry): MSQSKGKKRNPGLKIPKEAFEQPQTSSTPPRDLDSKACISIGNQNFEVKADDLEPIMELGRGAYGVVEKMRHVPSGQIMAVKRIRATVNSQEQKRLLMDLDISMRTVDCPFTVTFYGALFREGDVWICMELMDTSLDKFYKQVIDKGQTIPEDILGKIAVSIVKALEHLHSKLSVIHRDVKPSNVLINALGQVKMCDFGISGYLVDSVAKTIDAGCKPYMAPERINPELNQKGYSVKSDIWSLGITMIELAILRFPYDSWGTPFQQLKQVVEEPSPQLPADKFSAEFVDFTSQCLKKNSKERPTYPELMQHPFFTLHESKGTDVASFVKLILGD

[6] = biological target: Protein kinase C theta type (Homo sapiens, UniProt Q04759); assay: Inhibition of PKCtheta in human HeLa cells lysate pre incubated for 15 mins followed by ATP acyl phosphate probe addition and measured after 10 mins by LC-MS/MS analysis; assay type: subcellular
[7] = biological target: Cyclin-dependent kinase 7 (Homo sapiens, UniProt P50613); assay: Inhibition of CDK7 in human HeLa cells lysate pre incubated for 15 mins followed by ATP acyl phosphate probe addition and measured after 10 mins by LC-MS/MS analysis; assay type: subcellular
Outline: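 KiNativ profiling in HeLa lysate (5 mg/mL total protein). Lysate incubated 15 min with inhibitor at 50, 10, 2, 0.8 or 0 μM. ATP or ADP acylphosphate probe then added (5 μM final) and reacted 10 min. Reaction stopped with urea and analysed by targeted MS, using up to four fragment ions per kinase peptide-probe conjugate. % inhibition taken against untreated lysate. Run in duplicate.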

eIF-2-alpha kinase GCN2 = eIF-2-alpha kinase GCN2 (Homo sapiens, UniProt Q9P2K8); assay: Inhibition of GCN2 in human HeLa cells lysate at 2 uM pre incubated for 15 mins followed by ATP acyl phosphate probe addition and measured after 10 mins by LC-MS/MS analysis relative to control; assay type: subcellular; settings: time 25.0 min
[8] = biological target: Mitogen-activated protein kinase kinase kinase kinase 2 (Homo sapiens, UniProt Q12851); assay: Inhibition of GCK in human HeLa cells lysate pre incubated for 15 mins followed by ADP acyl phosphate probe addition and measured after 10 mins by LC-MS/MS analysis; assay type: subcellular
[9] = biological target: Ribosomal protein S6 kinase beta-1 (Homo sapiens, UniProt P23443); assay: Inhibition of P70S6K in human HeLa cells lysate pre incubated for 15 mins followed by ATP acyl phosphate probe addition and measured after 10 mins by LC-MS/MS analysis; assay type: subcellular
[10] = biological target: Ribosomal protein S6 kinase alpha-1 (Homo sapiens, UniProt Q15418); assay: Inhibition of C-terminal RPS6KA1 kinase domain (unknown origin) assessed as remaining activity at 10 uM by ATP-competition binding assay relative to control
Activated CDC42 kinase 1 = Activated CDC42 kinase 1 (Homo sapiens, UniProt Q07912); assay: Inhibition of ACK1 in human HeLa cells lysate pre incubated for 15 mins followed by ADP acyl phosphate probe addition and measured after 10 mins by LC-MS/MS analysis; assay type: subcellular
Outline: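 HeLa cell lysate (5 mg/mL total protein) preincubated 15 min with inhibitor at 50, 10, 2, 0.8 and 0 μM, then ATP or ADP acylphosphate probe added (5 μM final) for 10 min. Reaction stopped with urea, then targeted LC-MS/MS. Up to four fragment ions per kinase peptide-probe conjugate were used. % inhibition was taken versus untreated lysate. Run in duplicate.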

[11] = biological target: Mitogen-activated protein kinase kinase kinase 11 (Homo sapiens, UniProt Q16584); assay: Inhibition of MLK3 in human HeLa cells lysate pre incubated for 15 mins followed by ATP acyl phosphate probe addition and measured after 10 mins by LC-MS/MS analysis; assay type: subcellular
[12] = biological target: T2, Mixed lineage kinase domain-like protein (Homo sapiens) (UniProt Q8NB16); assay: Inhibition of MLKL in human HeLa cells lysate at 50 uM pre incubated for 15 mins followed by ADP acyl phosphate probe addition and measured after 10 mins by LC-MS/MS analysis relative to control; assay type: subcellular; settings: time 25.0 min
T2 sequence (whole entry): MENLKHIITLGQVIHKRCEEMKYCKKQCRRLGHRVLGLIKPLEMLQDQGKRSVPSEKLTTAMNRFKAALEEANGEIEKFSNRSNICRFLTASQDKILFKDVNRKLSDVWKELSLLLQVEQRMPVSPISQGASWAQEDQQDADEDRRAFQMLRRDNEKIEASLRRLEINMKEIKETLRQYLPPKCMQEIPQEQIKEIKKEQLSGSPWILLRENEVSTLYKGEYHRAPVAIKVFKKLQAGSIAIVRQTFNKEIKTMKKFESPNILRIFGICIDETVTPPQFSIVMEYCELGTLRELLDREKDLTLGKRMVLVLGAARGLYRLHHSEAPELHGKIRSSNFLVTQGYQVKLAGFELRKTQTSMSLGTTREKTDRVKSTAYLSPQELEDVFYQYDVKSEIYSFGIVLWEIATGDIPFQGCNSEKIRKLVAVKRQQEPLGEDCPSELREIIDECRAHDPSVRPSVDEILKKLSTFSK

Sequence of Protein kinase C theta type (Q04759 whole entry): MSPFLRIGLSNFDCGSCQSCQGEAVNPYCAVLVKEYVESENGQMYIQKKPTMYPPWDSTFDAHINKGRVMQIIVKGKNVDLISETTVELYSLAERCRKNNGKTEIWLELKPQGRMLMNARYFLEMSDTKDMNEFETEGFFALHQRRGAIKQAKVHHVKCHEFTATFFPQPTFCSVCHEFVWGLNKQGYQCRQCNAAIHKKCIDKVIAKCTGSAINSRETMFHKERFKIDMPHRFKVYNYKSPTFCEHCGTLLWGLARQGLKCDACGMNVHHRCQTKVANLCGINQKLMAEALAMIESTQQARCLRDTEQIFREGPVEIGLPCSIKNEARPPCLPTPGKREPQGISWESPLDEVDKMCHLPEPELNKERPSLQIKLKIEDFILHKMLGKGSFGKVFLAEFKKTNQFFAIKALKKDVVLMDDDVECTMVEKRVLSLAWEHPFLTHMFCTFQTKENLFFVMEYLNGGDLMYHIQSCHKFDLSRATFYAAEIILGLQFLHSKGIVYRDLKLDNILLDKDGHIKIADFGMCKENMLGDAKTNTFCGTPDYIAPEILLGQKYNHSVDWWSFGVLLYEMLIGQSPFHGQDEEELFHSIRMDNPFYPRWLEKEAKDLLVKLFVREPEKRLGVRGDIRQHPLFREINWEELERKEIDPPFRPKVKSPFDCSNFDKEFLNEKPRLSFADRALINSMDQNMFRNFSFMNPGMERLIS
Sequence of Ribosomal protein S6 kinase beta-1 (P23443 whole entry, the tested form may be a part): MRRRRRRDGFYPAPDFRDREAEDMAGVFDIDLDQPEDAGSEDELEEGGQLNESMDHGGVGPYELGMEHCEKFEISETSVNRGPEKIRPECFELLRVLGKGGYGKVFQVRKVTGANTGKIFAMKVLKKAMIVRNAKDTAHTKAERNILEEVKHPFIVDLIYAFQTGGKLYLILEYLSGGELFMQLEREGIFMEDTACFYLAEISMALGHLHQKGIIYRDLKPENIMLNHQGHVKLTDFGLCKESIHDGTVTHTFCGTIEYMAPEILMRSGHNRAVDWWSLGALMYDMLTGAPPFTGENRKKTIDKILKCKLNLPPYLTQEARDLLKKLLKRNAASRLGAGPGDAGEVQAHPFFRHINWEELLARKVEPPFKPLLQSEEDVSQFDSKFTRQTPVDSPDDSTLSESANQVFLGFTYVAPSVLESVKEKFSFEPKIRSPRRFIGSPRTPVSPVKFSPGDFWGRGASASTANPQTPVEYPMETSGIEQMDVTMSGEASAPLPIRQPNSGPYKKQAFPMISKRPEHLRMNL
Sequence of Tyrosine-protein kinase Fer (P16591 whole entry, looked up): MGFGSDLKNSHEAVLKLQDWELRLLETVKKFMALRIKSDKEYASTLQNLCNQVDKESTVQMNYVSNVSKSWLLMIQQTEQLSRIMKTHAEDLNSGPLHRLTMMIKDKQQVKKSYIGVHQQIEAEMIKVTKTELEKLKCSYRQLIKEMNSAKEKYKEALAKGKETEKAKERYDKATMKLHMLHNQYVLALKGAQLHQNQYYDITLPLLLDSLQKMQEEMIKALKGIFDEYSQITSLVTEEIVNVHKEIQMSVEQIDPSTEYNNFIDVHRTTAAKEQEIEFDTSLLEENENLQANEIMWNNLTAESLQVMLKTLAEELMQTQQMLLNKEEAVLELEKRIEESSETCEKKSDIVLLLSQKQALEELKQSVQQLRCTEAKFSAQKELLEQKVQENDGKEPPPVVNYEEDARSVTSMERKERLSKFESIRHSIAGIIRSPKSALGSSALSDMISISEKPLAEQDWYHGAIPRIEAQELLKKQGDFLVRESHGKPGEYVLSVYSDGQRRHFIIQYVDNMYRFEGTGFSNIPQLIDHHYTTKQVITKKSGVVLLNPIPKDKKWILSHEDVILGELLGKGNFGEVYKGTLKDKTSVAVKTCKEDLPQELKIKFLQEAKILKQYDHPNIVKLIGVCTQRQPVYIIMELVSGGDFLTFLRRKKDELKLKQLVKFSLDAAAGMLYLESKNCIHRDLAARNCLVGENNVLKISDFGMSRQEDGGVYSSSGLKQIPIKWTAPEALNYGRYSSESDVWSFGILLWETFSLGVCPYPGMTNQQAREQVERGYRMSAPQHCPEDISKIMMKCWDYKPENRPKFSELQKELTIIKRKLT
Sequence of Mitogen-activated protein kinase kinase kinase kinase 2 (Q12851 whole entry): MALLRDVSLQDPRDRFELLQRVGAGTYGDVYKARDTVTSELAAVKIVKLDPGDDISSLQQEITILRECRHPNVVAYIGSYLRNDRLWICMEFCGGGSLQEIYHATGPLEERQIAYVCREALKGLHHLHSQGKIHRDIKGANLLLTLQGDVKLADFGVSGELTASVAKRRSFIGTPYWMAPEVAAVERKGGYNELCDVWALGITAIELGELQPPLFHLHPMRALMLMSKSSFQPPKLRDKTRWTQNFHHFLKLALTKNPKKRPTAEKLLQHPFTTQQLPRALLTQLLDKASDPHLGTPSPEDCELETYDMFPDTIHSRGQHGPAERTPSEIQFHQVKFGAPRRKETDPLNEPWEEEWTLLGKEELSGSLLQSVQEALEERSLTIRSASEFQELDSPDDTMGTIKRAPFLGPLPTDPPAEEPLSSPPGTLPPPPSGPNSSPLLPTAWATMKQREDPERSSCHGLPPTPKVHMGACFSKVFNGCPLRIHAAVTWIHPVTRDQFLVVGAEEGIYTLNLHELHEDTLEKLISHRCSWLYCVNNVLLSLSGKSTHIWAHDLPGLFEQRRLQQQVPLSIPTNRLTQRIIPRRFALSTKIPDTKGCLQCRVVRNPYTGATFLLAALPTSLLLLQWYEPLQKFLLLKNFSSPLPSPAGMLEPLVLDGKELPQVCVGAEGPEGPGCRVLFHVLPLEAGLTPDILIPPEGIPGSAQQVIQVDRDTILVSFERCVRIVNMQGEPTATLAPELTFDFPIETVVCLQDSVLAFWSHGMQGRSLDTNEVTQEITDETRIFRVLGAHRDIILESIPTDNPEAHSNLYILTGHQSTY
Sequence of Serine/threonine-protein kinase Chk2 (O96017 whole entry): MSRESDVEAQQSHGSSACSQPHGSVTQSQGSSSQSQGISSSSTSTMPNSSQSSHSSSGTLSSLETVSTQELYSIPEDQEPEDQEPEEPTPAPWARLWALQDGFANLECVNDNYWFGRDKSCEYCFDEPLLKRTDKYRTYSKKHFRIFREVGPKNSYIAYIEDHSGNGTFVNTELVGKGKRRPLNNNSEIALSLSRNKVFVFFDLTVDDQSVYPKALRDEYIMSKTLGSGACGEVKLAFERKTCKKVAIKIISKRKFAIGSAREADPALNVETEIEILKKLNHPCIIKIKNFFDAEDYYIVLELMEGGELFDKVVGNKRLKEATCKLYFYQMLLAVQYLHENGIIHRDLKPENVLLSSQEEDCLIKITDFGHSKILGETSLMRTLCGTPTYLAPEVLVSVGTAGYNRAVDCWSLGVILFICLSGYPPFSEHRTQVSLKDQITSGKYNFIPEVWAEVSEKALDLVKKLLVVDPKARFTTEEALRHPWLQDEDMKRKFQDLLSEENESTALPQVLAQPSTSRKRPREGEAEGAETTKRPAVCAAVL
Sequence of Ribosomal protein S6 kinase alpha-1 (Q15418 whole entry, the tested form may be a part): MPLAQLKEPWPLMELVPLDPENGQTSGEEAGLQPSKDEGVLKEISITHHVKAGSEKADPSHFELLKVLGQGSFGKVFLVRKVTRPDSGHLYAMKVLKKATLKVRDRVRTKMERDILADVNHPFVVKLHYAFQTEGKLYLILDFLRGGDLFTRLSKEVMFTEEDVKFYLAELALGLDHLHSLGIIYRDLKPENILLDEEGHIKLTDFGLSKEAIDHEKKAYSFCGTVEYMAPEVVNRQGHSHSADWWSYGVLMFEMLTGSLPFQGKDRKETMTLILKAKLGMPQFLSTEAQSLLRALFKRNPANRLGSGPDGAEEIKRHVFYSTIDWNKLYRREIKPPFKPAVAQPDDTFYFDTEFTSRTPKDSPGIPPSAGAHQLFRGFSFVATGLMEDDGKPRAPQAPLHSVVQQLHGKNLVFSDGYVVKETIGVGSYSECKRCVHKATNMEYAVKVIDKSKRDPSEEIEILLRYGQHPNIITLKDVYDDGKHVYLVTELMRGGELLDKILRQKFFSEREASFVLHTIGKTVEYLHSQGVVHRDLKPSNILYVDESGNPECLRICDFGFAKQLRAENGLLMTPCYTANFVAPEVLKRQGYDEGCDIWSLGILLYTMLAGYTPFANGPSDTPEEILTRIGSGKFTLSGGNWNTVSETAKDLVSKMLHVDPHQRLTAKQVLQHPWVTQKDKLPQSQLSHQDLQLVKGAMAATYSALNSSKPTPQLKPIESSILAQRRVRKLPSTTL
Sequence of Cyclin-dependent kinase 7 (P50613 whole entry, the tested form may be a part): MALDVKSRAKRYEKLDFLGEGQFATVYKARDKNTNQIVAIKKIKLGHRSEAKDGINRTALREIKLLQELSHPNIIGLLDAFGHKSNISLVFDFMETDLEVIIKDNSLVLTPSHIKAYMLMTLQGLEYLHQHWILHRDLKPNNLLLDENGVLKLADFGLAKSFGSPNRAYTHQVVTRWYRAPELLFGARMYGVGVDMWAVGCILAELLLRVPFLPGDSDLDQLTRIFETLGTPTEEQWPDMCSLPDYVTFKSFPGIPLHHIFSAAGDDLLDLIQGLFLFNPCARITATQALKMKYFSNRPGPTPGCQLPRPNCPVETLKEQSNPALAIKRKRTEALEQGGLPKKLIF
Sequence of Mitogen-activated protein kinase 14 (Q16539 whole entry): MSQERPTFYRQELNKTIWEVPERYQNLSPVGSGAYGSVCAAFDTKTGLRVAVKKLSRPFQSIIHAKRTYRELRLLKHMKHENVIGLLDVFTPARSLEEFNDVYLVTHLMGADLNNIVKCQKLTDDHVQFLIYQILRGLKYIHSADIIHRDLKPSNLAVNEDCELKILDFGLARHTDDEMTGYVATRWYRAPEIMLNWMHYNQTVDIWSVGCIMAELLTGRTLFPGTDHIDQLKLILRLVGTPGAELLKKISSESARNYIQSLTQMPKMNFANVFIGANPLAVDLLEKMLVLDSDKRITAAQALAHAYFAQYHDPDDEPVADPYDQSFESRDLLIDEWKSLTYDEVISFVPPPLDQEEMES

## CCOc1cc(N2CCC(O)CC2)ccc1Nc1ncc2c(n1)N(C)c1ccccc1C(=O)N2C
[1]
  inhibition at 10 µM: -8.1%
[2]
  inhibition: 14.8%
[3]
  inhibition: -2.7%
[4]
  IC50: > 50 µM
[5]
  inhibition: -4%
[6]
  IC50: > 50 µM
[7]
  IC50: > 50 µM
eIF-2-alpha kinase GCN2
  inhibition: 0.2%
[8]
  IC50: > 50 µM
[9]
  IC50: > 50 µM
[10]
  Activity: 28%
Activated CDC42 kinase 1
  IC50: 18 µM
[11]
  IC50: > 50 µM
[12]
  inhibition: -6.7%
